Data from ChEMBL document CHEMBL1144097, “Triterpene trimers from Maytenus scutioides: cycloaddition compounds?” (J Nat Prod, 1999).
The source made the active and inactive calls.

Tests used:
Priestia megaterium = experiment: Antibacterial activity against Bacillus megaterium CECT 44 upto 40 ug/mL by disk diffusion test; type: functional, organism-based
Procedure, shortened: (§1)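 Agar disk diffusion test. Bacterial strains were maintained on Nutrient Agar and the Candida albicans yeast on Sabouraud Agar, both at 37 °C.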

Staphylococcus warneri = experiment: Antibacterial activity against Staphylococcus warneri CECT 236 upto 40 ug/mL by disk diffusion test; type: functional, organism-based; procedure, shortened: as §1
Micrococcus luteus = experiment: Antibacterial activity against Micrococcus luteus CECT 241 upto 40 ug/mL by disk diffusion test; type: functional, organism-based; procedure, shortened: as §1
Proteus mirabilis = experiment: Antibacterial activity against Proteus mirabilis CECT 170 upto 40 ug/mL by disk diffusion test; type: functional, organism-based; procedure, shortened: as §1
HEp-2 = experiment: Cytotoxicity against human Hep2 cells upto 40 ug/mL by MTT reduction assay; type: functional, cell-based
Procedure, shortened: (§2)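 Cells were grown as monolayers in DMEM with 10% newborn calf serum and 1% penicillin-streptomycin mixture. They were kept at 37 °C, 5% CO2 and 90% humidity. Viability was read by colorimetric MTT reduction.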

Staphylococcus aureus = experiment: Antibacterial activity against Staphylococcus aureus ATCC 6538 upto 40 ug/mL by disk diffusion test; type: functional, organism-based; procedure, shortened: as §1
Salmonella sp. = experiment: Antibacterial activity against Salmonella sp. CECT 456 upto 40 ug/mL by disk diffusion test; type: functional, organism-based; procedure, shortened: as §1
Staphylococcus = experiment: Antibacterial activity against Staphylococcus albus SAB C1 upto 40 ug/mL by disk diffusion test; type: functional, organism-based; procedure, shortened: as §1
Bacillus pumilus = experiment: Antibacterial activity against Bacillus pumilus CECT 29 upto 40 ug/mL by disk diffusion test; type: functional, organism-based; procedure, shortened: as §1
Candida albicans = experiment: Antifungal activity against Candida albicans UBC 1 upto 40 ug/mL by disk diffusion test; type: functional, organism-based; procedure, shortened: as §1
Escherichia coli = experiment: Antibacterial activity against Escherichia coli CECT 99 upto 40 ug/mL by disk diffusion test; type: functional, organism-based; procedure, shortened: as §1
[1] = system: Staphylococcus epidermidis; experiment: Antibacterial activity against Staphylococcus epidermidis CECT 232 upto 40 ug/mL by disk diffusion test; type: functional, organism-based; procedure, shortened: as §1
Pseudomonas aeruginosa = experiment: Antibacterial activity against Pseudomonas aeruginosa AK 958 upto 40 ug/mL by disk diffusion test; type: functional, organism-based; procedure, shortened: as §1
Paenibacillus alvei = experiment: Antibacterial activity against Bacillus alvei CECT 2 upto 40 ug/mL by disk diffusion test; type: functional, organism-based; procedure, shortened: as §1
Klebsiella pneumoniae = experiment: Antibacterial activity against Klebsiella pneumoniae CECT 367 upto 40 ug/mL by disk diffusion test; type: functional, organism-based; procedure, shortened: as §1
HeLa = experiment: Cytotoxicity against human HeLa cells upto 40 ug/mL by MTT reduction assay; type: functional, cell-based; procedure, shortened: as §2
Bacillus subtilis = experiment: Antibacterial activity against Bacillus subtilis CECT 39 upto 40 ug/mL by disk diffusion test; type: functional, organism-based; procedure, shortened: as §1
Bacillus cereus = experiment: Antibacterial activity against Bacillus cereus CECT 496 upto 40 ug/mL by disk diffusion test; type: functional, organism-based; procedure, shortened: as §1
[2] = system: Staphylococcus saprophyticus; experiment: Antibacterial activity against Staphylococcus saprophyticus CECT 235 upto 40 ug/mL by disk diffusion test; type: functional, organism-based; procedure, shortened: as §1
Salmonella typhimurium = experiment: Antibacterial activity against Salmonella Typhimurium UBC 2 upto 40 ug/mL by disk diffusion test; type: functional, organism-based; details: Salmonella enterica subsp. enterica serovar Typhimurium; procedure, shortened: as §1
Hafnia alvei = experiment: Antibacterial activity against Enterobacter hafniae CECT 400 upto 40 ug/mL by disk diffusion test; type: functional, organism-based; procedure, shortened: as §1

Measured: Activity

COC(=O)[C@]1(C)CC[C@]2(C)CC[C@]3(C)C4=CC=C5C(=CC(=O)[C@@]6(O)Oc7c(cc8c(c7C)[C@H]7Oc9c(cc%10c(c9C)CCC9[C@@]%10(C)CC[C@@]%10(C)[C@@H]%11C[C@](C)(C(=O)OC)CC[C@]%11(C)CC[C@]9%10C)O[C@H]7C7[C@@]8(C)CC[C@@]8(C)[C@@H]9C[C@](C)(C(=O)OC)CC[C@]9(C)CC[C@]78C)O[C@@]56C)[C@]4(C)CC[C@@]3(C)[C@@H]2C1 (stereo partly specified)
inactive: all assays above
